Columns and labels:
[1] = Binding affinity to synthetic poly(dA):poly(rU) DNA:RNA hybrid assessed as melting temperature at 2.2 uM
Method in brief: (§1)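 Thermal denaturation of each nucleic acid (20 µM/bp) with ligand at 2.2 µM, with melting temperatures read from UV and CD melting profiles. ΔTm is taken against the ligand-free Tm0.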

[2] = Binding affinity to synthetic poly(rA):poly(rU) RNA:RNA duplex assessed as melting temperature at 2.2 uM; method in brief: as §1
[3] = Binding affinity to synthetic poly(dA-dT):poly(dA-dT) DNA:DNA duplex assessed as association constant at 20 degC
Method in brief: (§2)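 Apparent association constant is estimated from the UV/CD melting-temperature shift (Eq. 1). Binding stoichiometry n comes from fluorescence titrations, duplex melting enthalpy from DSC, and free ligand is taken as half the total. The value is extrapolated to 20 °C by integrated van't Hoff using dilution-corrected excess-site ITC enthalpies (15, 20, 25 °C) and derived ΔCp. Buffer: 10 mM sodium cacodylate, 0.5 mM EDTA, 100 mM NaCl, pH 5.5.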

[4] = Binding affinity to synthetic poly(dA-dT):poly(dA-dT) DNA: DNA duplex assessed as melting temperature at 2.2 uM; method in brief: as §1
[5] = Binding affinity to synthetic poly(rA):poly(rU) DNA:RNA hybrid assessed as association constant at 20 degC; method in brief: as §2
[6] = Binding affinity to synthetic poly(dA):poly(rU) DNA:RNA hybrid assessed as association constant at 20 degC; method in brief: as §2
[7] = Binding affinity to synthetic poly(dA):poly(rU) DNA:RNA hybrid assessed as change in melting temperature at 2.2 uM; method in brief: as §1
[8] = Binding affinity to synthetic poly(dA-dT):poly(dA-dT) DNA:DNA duplex assessed as change in melting temperature at 2.2 uM; method in brief: as §1
[9] = Binding affinity to synthetic A-site RNA assessed as melting temperature at 2.2 uM; method in brief: as §1
[10] = Binding affinity to synthetic poly(dA):2poly(dT) DNA:DNA duplex assessed as melting temperature at 2.2 uM; method in brief: as §1
[11] = Binding affinity to synthetic poly(rA):poly(rU) RNA:RNA duplex assessed as change in melting temperature at 2.2 uM; method in brief: as §1
[12] = Binding affinity to synthetic poly(rA):poly(rU) RNA duplex assessed as association constant at 20 degC
[13] = Binding affinity to synthetic A-site RNA assessed as change in melting temperature at 2.2 uM; method in brief: as §1
[14] = Binding affinity to synthetic poly(dA):poly(dT) DNA:DNA duplex assessed as change in melting temperature at 2.2 uM; method in brief: as §1
[15] = Binding affinity to synthetic poly(dA):poly(dT) DNA:DNA duplex assessed as melting temperature at 2.2 uM; method in brief: as §1
DNA [16] = experiment: Binding affinity to calf thymus DNA assessed as change in melting temperature at 2.2 uM; type: nucleic-acid assay; settings: Bos taurus; method in brief: as §1
[17] = Binding affinity to synthetic poly(rA):poly(dT) DNA:RNA hybrid assessed as change in melting temperature at 2.2 uM; method in brief: as §1
[18] = Binding affinity to synthetic poly(dA): 2poly(dT) DNA:DNA duplex assessed as change in melting temperature at 2.2 uM; method in brief: as §1
[19] = Binding affinity to synthetic poly(dG):poly(dC) DNA:DNA duplex assessed as melting temperature at 2.2 uM; method in brief: as §1
[20] = Binding affinity to synthetic poly(rA):poly(dT) DNA:RNA hybrid assessed as melting temperature at 2.2 uM; method in brief: as §1
DNA [21] = experiment: Binding affinity to calf thymus DNA assessed as melting temperature at 2.2 uM; type: nucleic-acid assay; settings: Bos taurus; method in brief: as §1

Row | SMILES | Tm [1] [°C] | Tm [2] [°C] | Ka [3] | Tm [4] [°C] | Ka [6] | Ka [12] | further results
1 | CC[n+]1c(-c2ccccc2)c2cc(N)ccc2c2ccc(N)cc21 | 61.8 | 64.2 | 2 ×10⁵ /M | 63.2 | 9.3 ×10⁶ /M |  | Ka [5]: 1.8 ×10⁶ /M
2 | C[n+]1c(-c2ccc(C(=O)NCCSC[C@H]3O[C@@H](O[C@@H]4[C@@H](O)[C@H](N)C[C@H](N)[C@H]4O[C@H]4O[C@H](CN)[C@@H](O)[C@H](O)[C@H]4N)[C@H](O)[C@@H]3O[C@H]3O[C@@H](CN)[C@@H](O)[C@H](O)[C@H]3N)cc2)c2cc(N)ccc2c2ccc(N)cc21 | 90.5 | 77 | 1 ×10⁶ /M | 66.2 | 4.8 ×10¹⁰ /M | 2.1 ×10⁹ /M | ΔTm [7]: 46.9 °C; ΔTm [8]: 7.4 °C; Tm [9]: 79.8 °C; Tm [10]: 75.9 °C; ΔTm [11]: 34.3 °C; ΔTm [13]: 8.1 °C; ΔTm [14]: 7.7 °C; Tm [15]: 76.1 °C; ΔTm (DNA [16]): > 8.1 °C; ΔTm [17]: 20.1 °C; ΔTm [18]: 7.7 °C; Tm [19]: > 95 °C; Tm [20]: 82.4 °C; Tm (DNA [21]): > 95 °C
3 | NC[C@@H]1O[C@H](O[C@H]2[C@@H](O)[C@H](O[C@@H]3[C@@H](O)[C@H](N)C[C@H](N)[C@H]3O[C@H]3O[C@H](CN)[C@@H](O)[C@H](O)[C@H]3N)O[C@@H]2CO)[C@H](N)[C@@H](O)[C@@H]1O | 65.8 | 64.7 | 7 ×10⁴ /M | 62.9 | 9.9 ×10⁶ /M | 2.6 ×10⁷ /M | 

— ChEMBL document CHEMBL1155073, “Molecular recognition of a DNA:RNA hybrid: sub-nanomolar binding by a neomycin-methidium conjugate” (Bioorg Med Chem Lett, 2008)
